{"data": "Results pooled from the literature", "target": "Serine/threonine-protein kinase BRSK1 (BRSK1, Homo sapiens, UniProt Q8TDC3)", "One construct used (Q8TDC3 1-778)": "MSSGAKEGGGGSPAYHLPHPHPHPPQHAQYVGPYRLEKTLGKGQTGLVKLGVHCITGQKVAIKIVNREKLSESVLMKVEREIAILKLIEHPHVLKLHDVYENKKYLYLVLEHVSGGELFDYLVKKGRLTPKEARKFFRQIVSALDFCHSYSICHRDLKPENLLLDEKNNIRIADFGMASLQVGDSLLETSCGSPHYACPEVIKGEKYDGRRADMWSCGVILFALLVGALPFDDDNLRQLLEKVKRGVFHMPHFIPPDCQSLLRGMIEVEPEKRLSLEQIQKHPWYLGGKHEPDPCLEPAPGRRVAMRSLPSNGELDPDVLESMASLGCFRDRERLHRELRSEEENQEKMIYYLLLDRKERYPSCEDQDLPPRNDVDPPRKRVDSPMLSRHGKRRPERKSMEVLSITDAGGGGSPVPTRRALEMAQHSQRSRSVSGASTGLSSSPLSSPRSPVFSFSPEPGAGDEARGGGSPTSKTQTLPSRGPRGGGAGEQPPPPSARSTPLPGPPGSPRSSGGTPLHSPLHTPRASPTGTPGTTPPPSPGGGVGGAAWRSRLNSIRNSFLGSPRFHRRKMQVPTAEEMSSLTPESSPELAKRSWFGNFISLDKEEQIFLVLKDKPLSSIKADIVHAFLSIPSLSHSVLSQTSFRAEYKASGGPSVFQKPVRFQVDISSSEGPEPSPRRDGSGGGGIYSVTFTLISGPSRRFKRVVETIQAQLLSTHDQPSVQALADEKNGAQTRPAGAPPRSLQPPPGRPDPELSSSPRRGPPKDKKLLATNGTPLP", "note": "Compare with care: the assays were run in different laboratories."}
{"Structure (SMILES)": "FC(F)(F)Oc1cccc(-c2cnc3ccc(-c4ccncc4)nn23)c1", "test": "cell-free assay, competition with immobilised ligand", "conditions": "5 µM", "remaining binding [%]": 85}
{"Structure (SMILES)": "Cc1cnc(Nc2ccc(C(=O)N3CCC(N4CCCC4)CC3)cc2)nc1-c1cc2ccccc2s1", "test": "binding, competition with immobilised ligand", "conditions": "1 µM", "remaining binding [%]": 100}
{"Structure (SMILES)": "Cc1c[nH]c2nccc(Oc3c(F)cc(Nc4cc(Cl)nc(N)n4)cc3F)c12", "test": "cell-free assay, competition with immobilised ligand", "conditions": "0.1 µM", "remaining binding [%]": 96}
{"Structure (SMILES)": "COc1cnc(Nc2cccc(S(N)(=O)=O)c2)nc1N1CCN(c2ccccc2)CC1", "test": "binding, competition with immobilised ligand", "conditions": "1 µM", "remaining binding [%]": 96}
{"Structure (SMILES)": "C[C@@H](c1ccc(-n2cnc3c(N)ncnc32)cc1)N1CCc2nn(C)c(Cc3ccccc3)c2C1=O", "test": "binding, competition with immobilised ligand", "conditions": "0.1 µM", "remaining binding [%]": 93}
{"Structure (SMILES)": "C[C@@H]1CCN(c2nccc(-c3cnn4ncccc34)n2)C1", "test": "binding", "conditions": "1 µM", "remaining binding [%]": 93}
{"Structure (SMILES)": "O=C(c1ccc(Nc2ncc(Cl)c(-c3cc4ccccc4s3)n2)cc1)N1CCC(N2CCCC2)CC1", "test": "binding, competition with immobilised ligand", "conditions": "1 µM", "remaining binding [%]": 32}
{"Structure (SMILES)": "CN(c1ccnc(CNc2nc(Nc3ccc4c(c3)CC(=O)N4)ncc2C(F)(F)F)n1)S(C)(=O)=O", "test": "cell-free assay, competition with immobilised ligand", "conditions": "1 µM", "remaining binding [%]": 43}
{"Structure (SMILES)": "CN(C)c1nccc(-c2cnc3ncccn23)n1", "test": "binding", "conditions": "1 µM", "remaining binding [%]": 100}
{"Structure (SMILES)": "CS(=O)(=O)c1cc(C2(NC(=O)c3cncc4c3cnn4-c3ccc(F)cc3)CC2)ccn1", "test": "cell-free assay, competition with immobilised ligand", "conditions": "1 µM", "remaining binding [%]": 74}
{"Structure (SMILES)": "N[C@H]1CCN(c2nccc(-c3cnn4ncccc34)n2)C1", "test": "binding", "conditions": "1 µM", "remaining binding [%]": 81}
{"Structure (SMILES)": "CC(C)CC(=O)N1CCc2nc(-c3ccc(Br)cc3)nc(N(C)Cc3ccccc3)c2C1", "test": "cell-free assay, competition with immobilised ligand", "conditions": "0.1 µM", "remaining binding [%]": 100}
{"Structure (SMILES)": "CN(C)c1nccc(-c2cnn3ncccc23)n1", "test": "binding", "conditions": "1 µM", "remaining binding [%]": 100}
{"Structure (SMILES)": "C[C@H](c1cccc(C#N)c1)n1cc(Cl)cc(C(N)=O)c1=N", "test": "cell-free assay, competition with immobilised ligand", "conditions": "1 µM", "remaining binding [%]": 68}
{"Structure (SMILES)": "O=C(NCC1CCOCC1)c1n[nH]cc1NC(=O)c1c(F)cccc1F", "test": "binding, competition with immobilised ligand", "conditions": "1 µM", "remaining binding [%]": 100}
{"Structure (SMILES)": "O=C(c1ccc(Nc2nccc(-c3cc4ccccc4s3)n2)cc1)N1CCC(N2CCCC2)CC1", "test": "binding, competition with immobilised ligand", "conditions": "1 µM", "remaining binding [%]": 61}
{"Structure (SMILES)": "c1cnn2ncc(-c3ccnc(N4CCC45COC5)n3)c2c1", "test": "binding", "conditions": "1 µM", "remaining binding [%]": 82}
{"Structure (SMILES)": "CC(=O)c1c(NS(C)(=O)=O)c2cc(-c3ccc(Cl)cc3)c(-c3ccc(Cl)cc3Cl)nc2n(C)c1=O", "test": "cell-free assay, competition with immobilised ligand", "conditions": "1 µM", "remaining binding [%]": 99}
{"Structure (SMILES)": "COc1ccnn2ncc(-c3ccnc(N(C)C)n3)c12", "test": "binding", "conditions": "1 µM", "remaining binding [%]": 98}
{"Structure (SMILES)": "CCN1CCN(Cc2ccc(C(=O)Nc3ccc(C)c(Oc4ccc5c(c4)CC(=O)N5)c3)cc2C(F)(F)F)CC1", "test": "binding, competition with immobilised ligand", "conditions": "1 µM", "remaining binding [%]": 94}
{"Structure (SMILES)": "CNC(=O)[C@@H]1CC[C@@H](n2c(-c3ccc4cnccc4c3)nc3ccc(C(=O)NCc4cccc(C(N)=O)c4)cc32)C1", "test": "binding, competition with immobilised ligand", "conditions": "1 µM", "remaining binding [%]": 100}
{"Structure (SMILES)": "CN(CCCC(F)(F)F)c1nccc(-c2cnn3ncccc23)n1", "test": "binding", "conditions": "1 µM", "remaining binding [%]": 100}
